Experimental data reported in ChEMBL document CHEMBL1137225, “Synthesis of analogues of Congo red and evaluation of their anti-prion activity” (2004).
pEC50: −log10 of the molar value.

What was measured:
Format in all cases: functional
[1] = molecular target: Major prion protein (Mus musculus) (UniProt P04925); test: Inhibition of PrPC polymerization by PrP-res at 100 uM; parameters: scale not given: the % may be the effect or the level left
Procedure, shortened: (§1)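 Substrate recombinant mouse PrP refolded without metal ions (50 μg), preincubated with compound (100 μM) in 500 μL H2O pH 6.5 for 30 min; seeded with aged Mn2+-refolded mouse PrP (10 μg). Turbidity read at 325 nm (5-mm cuvette) immediately and after 5 min; absorbance increase expressed as percentage of DMSO control.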

[2] = molecular target: Major prion protein (Mus musculus) (UniProt P04925); test: Inhibition of PrP-res formation in SMB (Scrapie mouse brain) cells at 10 uM
Procedure, shortened: (§2)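 Persistently scrapie-infected mouse SMB cells in 199 medium with 10% FCS, 5% newborn calf serum, 37 °C, 5% CO2; plated at 50% confluency, attached 24 h, then given fresh medium with compound diluted from 10 mM DMSO stock for 4 days. Lysates digested with proteinase K (80 μg/mL, 1 h, 37 °C); PrP-res detected by DR1 western blot, ECL, densitometry.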

SMB = test: (§3) Compound was tested for the inhibition of PrP-res formation in SMB cells at 50 uM; conditions: Mus musculus; procedure, shortened: as §2
[3] = Effective dose required for the inhibition of PrP-res formation in SMB cells; conditions: Mus musculus, read-out: ED50 (the source's name); procedure, shortened: as §2
[4] = as §3; conditions: Mus musculus; procedure, shortened: as §2
[5] = Compound was tested for the inhibition of PrP-res formation in SMB cells at 2 uM; conditions: Mus musculus; procedure, shortened: as §2
[6] = Effective dose required for the inhibition of PrP-res formation in SMB cells; value ranges from 25-50 nM; conditions: Mus musculus, read-out: ED50 (the source's name); procedure, shortened: as §2
[7] = Compound was tested for the ability to inhibit the polymerization of PrPC by PrP-res at 100 uM; value ranges from 17-50 %; parameters: scale not given: the % may be the effect or the level left; procedure, shortened: as §1

Sequence of Major prion protein (Mus musculus) (P04925 whole entry): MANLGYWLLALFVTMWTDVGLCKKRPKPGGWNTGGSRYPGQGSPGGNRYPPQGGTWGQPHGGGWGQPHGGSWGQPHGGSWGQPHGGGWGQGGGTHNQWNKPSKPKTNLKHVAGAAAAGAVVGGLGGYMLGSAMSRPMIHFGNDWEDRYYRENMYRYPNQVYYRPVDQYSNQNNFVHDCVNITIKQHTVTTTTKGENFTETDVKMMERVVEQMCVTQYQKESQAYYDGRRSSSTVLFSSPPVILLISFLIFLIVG

SMILES | Control [1] | inhibition [2] | further results
O=C(O)c1cc(NC(=O)c2ccc(C(=O)Nc3cc(C(=O)O)cc(C(=O)O)c3)cc2)cc(C(=O)O)c1 | 1% | Negative | 
O=C(O)c1ccc(NCc2ccc(CNc3ccc(C(=O)O)cc3O)cc2)c(O)c1 | 79% | Negative | 
O=C(O)c1cc(NS(=O)(=O)c2ccc(-c3ccc(S(=O)(=O)Nc4cc(C(=O)O)cc(C(=O)O)c4)cc3)cc2)cc(C(=O)O)c1 | 2% | Negative | inhibition (SMB): Negative
CCOC(=O)c1ccc(/N=C/c2ccc(/C=N/c3ccc(C(=O)OCC)c(O)c3)cc2)cc1O | 92% | Negative | 
COC(=O)c1cc(/N=C/c2ccc(/C=N/c3ccc(O)c(C(=O)OC)c3)cc2)ccc1O |  | Negative | 
Oc1ccc(/N=C/c2ccc(/C=N/c3ccc(O)cc3)cc2)cc1 | 240% | Negative | 
COC(=O)c1cc(NC(=O)c2ccc(-c3ccc(C(=O)Nc4ccc(O)c(C(=O)OC)c4)cc3)cc2)ccc1O | 249% | Positive | pEC50 [3]: 5.30
COC(=O)c1ccc(NC(=O)c2ccc(-c3ccc(C(=O)Nc4ccc(C(=O)OC)c(O)c4)cc3)cc2)cc1O | NR | Negative | 
O=C(Nc1ccc([N+](=O)[O-])cc1O)c1ccc(C(=O)Nc2ccc([N+](=O)[O-])cc2O)cc1 | 15% | Negative | 
O=C(Nc1ccccc1)c1ccc(-c2ccc(C(=O)Nc3ccccc3)cc2)cc1 | 171% | Negative | 
O=C(Nc1ccccc1)c1ccc(C(=O)Nc2ccccc2)cc1 | 54% | Negative | 
COc1ccc(C(=O)O)cc1/N=C/c1ccc(/C=N/c2cc(C(=O)O)ccc2OC)cc1 | 11% | Negative | 
COc1ccc(C(=O)O)cc1NS(=O)(=O)c1ccc(-c2ccc(S(=O)(=O)Nc3cc(C(=O)O)ccc3OC)cc2)cc1 | 62% | Negative | inhibition at 50 µM [4]: 33%
O=C(O)c1ccc(C/N=C/c2ccc(/C=N/Cc3ccc(C(=O)O)cc3)cc2)cc1 | 117% | Negative | 
O=C(O)c1ccc(/N=C/c2ccc(-c3ccc(/C=N/c4ccc(C(=O)O)cc4O)cc3)cc2)c(O)c1 | 62% | Positive | 
COC(=O)c1ccc(OC)c(/N=C/c2ccc(/C=N/c3cc(C(=O)OC)ccc3OC)cc2)c1 | 47% | Negative | inhibition (SMB): Negative
N#Cc1ccc(NC(=O)c2ccc(C(=O)Nc3ccc(C#N)cc3)cc2)cc1 | 68% | Negative | 
O=C(O)c1ccc(/N=C/c2ccc(/C=N/c3ccc(C(=O)O)cc3O)cc2)c(O)c1 | 35% | Negative | inhibition (SMB): Negative
COC(=O)c1ccc(NC(=O)c2ccc(C(=O)Nc3ccc(C(=O)OC)cc3O)cc2)c(O)c1 | 62% | Positive | pEC50 [3]: 5.30
O=C(O)c1ccc(NS(=O)(=O)c2ccc(-c3ccc(S(=O)(=O)Nc4ccc(C(=O)O)cc4O)cc3)cc2)c(O)c1 | 12% | Negative | inhibition (SMB): Negative
Oc1ccccc1/N=C/c1ccc(-c2ccc(/C=N/c3ccccc3O)cc2)cc1 | 281% | Negative | 
Cc1ccc(/N=C/c2ccc(/C=N/c3ccc(C)cc3O)cc2)c(O)c1 | 230% | Negative | 
COC(=O)c1ccc(NC(=O)c2ccc(C(=O)Nc3ccc(C(=O)OC)cc3)cc2)cc1 | 100% | Negative | 
COC(=O)c1ccc(OC)c(NCc2ccc(CNc3cc(C(=O)OC)ccc3OC)cc2)c1 | 20% | Positive | pEC50 [3]: 6.60
O=C(Oc1ccccc1)c1ccc(NS(=O)(=O)c2ccc(-c3ccc(S(=O)(=O)Nc4ccc(C(=O)Oc5ccccc5)c(O)c4)cc3)cc2)cc1O | 90% | Negative | inhibition (SMB): Negative
N#Cc1ccc(/N=C/c2ccc(/C=N/c3ccc(C#N)cc3)cc2)cc1 | 81% | Positive | pEC50 [3]: 6.30
COC(=O)c1ccc(/N=C/c2ccc(/C=N/c3ccc(C(=O)OC)cc3O)cc2)c(O)c1 | 140% | Negative | inhibition (SMB): Negative

SMILES | Control [1] | inhibition [2] | further results
C(=N\c1ccccc1)/c1ccc(/C=N/c2ccccc2)cc1 |  | Negative | 
O=C(Nc1ccc([N+](=O)[O-])cc1O)c1ccc(-c2ccc(C(=O)Nc3ccc([N+](=O)[O-])cc3O)cc2)cc1 | 160% | Negative | 
COC(=O)c1ccc(NCc2ccc(CNc3ccc(C(=O)OC)cc3O)cc2)c(O)c1 | 166% | Positive | pEC50 [3]: 7.12
O=C(O)c1cc(/C=C/c2ccc(/C=C/c3ccc(O)c(C(=O)O)c3)cc2)ccc1O | 72% | Negative | inhibition at 50 µM [4]: 3%
COC(=O)c1ccc(NS(=O)(=O)c2ccc(-c3ccc(S(=O)(=O)Nc4ccc(C(=O)OC)cc4O)cc3)cc2)c(O)c1 | 30% | Negative | inhibition at 50 µM [4]: 77%
O=C(O)c1ccc(/N=C/c2ccc(/C=N/c3ccc(C(=O)O)cc3)cc2)cc1 | 12% | Negative | 
COC(=O)c1ccc(OC)c(/N=C/c2ccc(-c3ccc(/C=N/c4cc(C(=O)OC)ccc4OC)cc3)cc2)c1 |  | Negative | 
C(=N\c1ccccc1)/c1ccc(-c2ccc(/C=N/c3ccccc3)cc2)cc1 | 315% | Negative | 
COc1cc(NC(=O)c2ccc(-c3ccc(C(=O)Nc4ccc(C(=O)O)c(OC)c4)cc3)cc2)ccc1C(=O)O | 472% | Negative | 
O=C(Nc1ccccc1O)c1ccc(-c2ccc(C(=O)Nc3ccccc3O)cc2)cc1 | 430% | Negative | 
Oc1ccccc1NCc1ccc(CNc2ccccc2O)cc1 | 240% | Positive | pEC50 [3]: 5.60
O=C(O)c1cc(/N=C/c2ccc(/C=N/c3ccc(O)c(C(=O)O)c3)cc2)ccc1O | 53% | Negative | 
O=C(Oc1ccccc1)c1ccc(/N=C/c2ccc(/C=N/c3ccc(C(=O)Oc4ccccc4)c(O)c3)cc2)cc1O | 113% | Negative | inhibition (SMB): Negative
COC(=O)c1ccc(NC(=O)c2ccc(-c3ccc(C(=O)Nc4ccc(C(=O)OC)c(OC)c4)cc3)cc2)cc1OC | 70% | Positive | pEC50 [3]: 6.60
CCOC(=O)c1cc(/N=C/c2ccc(/C=N/c3ccc(O)c(C(=O)OCC)c3)cc2)ccc1O | 60% | Negative | 
Oc1ccccc1/N=C/c1ccc(/C=N/c2ccccc2O)cc1 | 85% | Negative | 
Oc1ccc(/C=C/c2ccc(/C=C/c3ccc(O)cc3)cc2)cc1 |  |  | inhibition at 2 µM [5]: 5%
N#Cc1ccc(/N=C/c2ccc(/C=N/c3ccc(C#N)c4ccccc34)cc2)c2ccccc12 | 148% | Negative | 
Oc1ccc(/N=C/c2ccc(-c3ccc(/C=N/c4ccc(O)cc4)cc3)cc2)cc1 | 104% | Positive | pEC50 [3]: 6.60
COC(=O)c1ccc(NC(=O)c2ccc(-c3ccc(C(=O)Nc4ccc(C(=O)OC)cc4O)cc3)cc2)c(O)c1 |  | Positive | pEC50 [6]: 7.30; Control [7]: 50%
COC(=O)c1ccc(/N=C/c2ccc(/C=N/c3ccc(C(=O)OC)c(O)c3)cc2)cc1O | 113% | Negative | 
COC(=O)c1ccc(OC)c(NS(=O)(=O)c2ccc(-c3ccc(S(=O)(=O)Nc4cc(C(=O)OC)ccc4OC)cc3)cc2)c1 | 77% | Negative | inhibition (SMB): Negative
COC(=O)c1cc(NC(=O)c2ccc(C(=O)Nc3cc(C(=O)OC)cc(C(=O)OC)c3)cc2)cc(C(=O)OC)c1 | 147% | Positive | pEC50 [3]: 6.60
N#Cc1ccc(NC(=O)c2ccc(-c3ccc(C(=O)Nc4ccc(C#N)cc4)cc3)cc2)cc1 | 196% | Negative | 
O=[N+]([O-])c1ccc(/N=C/c2ccc(/C=N/c3ccc([N+](=O)[O-])cc3O)cc2)c(O)c1 | 109% | Negative | 
COC(=O)c1ccc(OC)c(NC(=O)c2ccc(C(=O)Nc3cc(C(=O)OC)ccc3OC)cc2)c1 | 70% | Negative | 
COC(=O)c1ccc(/N=C/c2ccc(-c3ccc(/C=N/c4ccc(C(=O)OC)cc4O)cc3)cc2)c(O)c1 | 49% | Negative | inhibition at 50 µM [4]: 53%
